From ChEMBL document CHEMBL3351225, “Design, synthesis, and structure-activity and structure-pharmacokinetic relationship studies of novel [6,6,5] tricyclic fused oxazolidinones leading to the discovery of a potent, selective, and orally bioavailable FXa inhibitor” (J Med Chem, 2014)

Experiments:
[1] = AUC (0 to infinity) in Beagle dog at 0.5 mg/kg, iv; format: ADME, organism-based, Canis lupus familiaris; parameters: time infinity, dose 0.5 mg/kg, route intravenous; details: plasma
Method in brief: (§1)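 Male dogs, three per group. Dosed orally at 1 mg/kg or by intravenous infusion at 0.5 mg/kg. Vehicle was 5% DMSO + 5% Tween-80 in 90% saline, or 10% DMSO + 10% Tween-80 + 80% PEG400 for the reference drug. Foreleg blood samples were quantified by LC-MS. Parameters came from noncompartmental analysis of mean plasma concentrations.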

Trypsin = Trypsin (Homo sapiens, UniProt P07477+P07478+P35030); assay: Inhibition of human trypsin using N-Z-D-Arg-Gly-Arg-pNA, S-2765 chromogenic substrate; format: protein assay
Method in brief: (§2)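 Human enzyme and inhibitor were premixed and preincubated, then the chromogenic substrate was added. Substrate levels: 300 μM S-2765 (FXa, trypsin); 200 μM S-2366 (FIIa); 2 mM S-2366 (FVIIa, FXIa). pNA release was monitored continuously at 405 nm for 20 min at 37 °C. IC50 was obtained by nonlinear regression.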

Plasma [2] = assay: Anticoagulant activity in citrated rabbit plasma assessed as activated partial thromboplastin time preincubated for 10 mins at 37 degC by coagulometry; format: functional, Oryctolagus cuniculus
Method in brief: (§3)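 Test compound or DMSO added to citrated rabbit plasma (3.8% sodium citrate, 10:90 v/v) and preincubated 10 min at 37 °C. PT and aPTT clotting times measured on a coagulometer with commercial kits. Activity expressed as the concentration needed to double plasma clotting time (CT2, μM).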

Rattus norvegicus [3] = assay: Antithrombotic activity in rat model of FeCl3-induced venous thrombosis assessed as reduction in thrombus formation dosed orally 60 mins before thrombus formation; details: po
[4] = Volume of distribution at steady state in Beagle dog at 0.5 mg/kg, iv; format: ADME, organism-based, Canis lupus familiaris; parameters: dose 0.5 mg/kg, route intravenous; details: in vivo, read-out: Vdss; method in brief: as §1
Cytochrome P450 1A2 = target: T1, Cytochrome P450 1A2 (Homo sapiens, UniProt P05177); assay: Inhibition of CYP1A2 (unknown origin); format: ADME
T1 sequence (P05177 whole entry): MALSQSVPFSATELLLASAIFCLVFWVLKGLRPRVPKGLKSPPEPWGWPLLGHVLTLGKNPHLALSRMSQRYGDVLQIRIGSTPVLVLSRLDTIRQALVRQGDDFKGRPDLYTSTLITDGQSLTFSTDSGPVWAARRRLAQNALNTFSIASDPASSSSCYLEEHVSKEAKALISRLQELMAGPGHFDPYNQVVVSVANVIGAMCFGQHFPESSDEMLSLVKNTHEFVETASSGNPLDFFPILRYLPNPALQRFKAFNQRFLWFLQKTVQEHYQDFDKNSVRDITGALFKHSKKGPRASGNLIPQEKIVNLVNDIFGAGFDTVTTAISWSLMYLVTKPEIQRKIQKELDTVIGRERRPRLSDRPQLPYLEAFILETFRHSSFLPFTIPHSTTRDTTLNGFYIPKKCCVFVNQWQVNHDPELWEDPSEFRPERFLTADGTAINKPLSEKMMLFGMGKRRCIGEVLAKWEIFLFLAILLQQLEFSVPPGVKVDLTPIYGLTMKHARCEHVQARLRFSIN

Rattus norvegicus [5] = assay: Induction of tail bleeding in rat assessed as prolongation of bleeding time dosed orally 60 mins before surgery; format: organism-based; details: in vivo, po, 1 h
Method in brief: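 Anesthetized rats were dosed orally with compound suspended in 0.5% CMC-Na, or vehicle, 60 min before the tail was transected 4 mm from the tip. The tail was immersed vertically in saline at 37 °C. Bleeding time was taken as the point when flow ceased for >30 s, with a 30 min maximum.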

Coagulation factor XI = Coagulation factor XI (Homo sapiens, UniProt P03951); assay: Inhibition of human factor 11a using S-2366 chromogenic substrate; method in brief: as §2
Plasma [6] = assay: Anticoagulant activity in citrated rabbit plasma assessed as drug concentration required to double plasma clotting time preincubated for 10 mins at 37 degC by coagulometry; format: functional, Oryctolagus cuniculus; method in brief: as §3
[7] = Plasma clearance in Sprague-Dawley rat at 3 mg/kg, iv; format: ADME, organism-based; parameters: dose 3 mg/kg, route intravenous
Method in brief: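 Male Sprague-Dawley rats, 200−220 g, four per group. Vehicle was 5% DMSO + 5% Tween-80 in 90% saline. The reference drug was given in 10% DMSO + 10% Tween-80 + 80% PEG400 (40% solution in saline). Serial retrobulbar vein samples were quantified by LC-MS. Parameters came from noncompartmental analysis of mean plasma concentrations.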

Rattus norvegicus [8] = assay: Toxicity in rat assessed as induction of food intake changes at 50 mg/kg, po dosed once daily for 2 weeks; format: organism-based; parameters: dose 50 mg/kg, route oral; details: in vivo, 336 h
Method in brief: (§4)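 Subacute toxicity in rats: oral dosing once daily for 2 weeks at 50 mg/kg (medium) or 100 mg/kg (high). Behavior, body weight, food intake, organ coefficients and survival rate were monitored.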

Rattus norvegicus [9] = assay: Toxicity in rat assessed as induction of organ coefficients changes at 50 mg/kg, po dosed once daily for 2 weeks; format: organism-based; parameters: dose 50 mg/kg, route oral; details: in vivo, 336 h; method in brief: as §4
Salmonella typhimurium = assay: Genotoxicity in Salmonella typhimurium by Ames test; format: toxicity, organism-based; details: salmonella enterica subsp. enterica serovar typhimurium

Chain of Coagulation factor XI (P03951 19-387 limits assumed): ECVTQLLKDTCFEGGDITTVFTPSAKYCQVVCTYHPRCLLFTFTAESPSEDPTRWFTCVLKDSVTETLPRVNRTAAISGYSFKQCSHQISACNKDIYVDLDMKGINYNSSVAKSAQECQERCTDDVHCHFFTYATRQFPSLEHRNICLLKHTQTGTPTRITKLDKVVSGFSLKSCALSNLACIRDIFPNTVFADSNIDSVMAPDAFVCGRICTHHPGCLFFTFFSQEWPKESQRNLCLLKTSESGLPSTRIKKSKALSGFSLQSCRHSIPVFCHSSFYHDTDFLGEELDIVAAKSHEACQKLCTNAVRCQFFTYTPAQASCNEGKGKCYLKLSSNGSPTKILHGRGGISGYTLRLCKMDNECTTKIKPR
Chain of Coagulation factor XI (P03951 388-625 limits assumed): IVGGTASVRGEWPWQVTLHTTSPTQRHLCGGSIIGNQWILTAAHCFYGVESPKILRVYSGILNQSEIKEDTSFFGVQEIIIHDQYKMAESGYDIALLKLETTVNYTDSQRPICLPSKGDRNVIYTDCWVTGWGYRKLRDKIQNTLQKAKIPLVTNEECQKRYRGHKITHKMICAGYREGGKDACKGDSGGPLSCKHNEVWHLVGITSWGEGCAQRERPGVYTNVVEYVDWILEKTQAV

O=C(NC[C@@H]1OC(=O)N2c3ccc(N4CCOCC4=O)cc3OC[C@@H]12)c1ccc(Cl)s1
AUC(0-inf) [1]: 1320 ng·h/mL
IC50 (Trypsin): > 100 µM
2aPTT (Plasma [2]): 0.14 µM
ED50 (Rattus norvegicus [3]): 5.63 mg/kg
Vd [4]: 1.7 L/kg
IC50 (Cytochrome P450 1A2): > 200 µM
Activity (Rattus norvegicus [5]): Dose-dependent effect
IC50 (Coagulation factor XI): > 100 µM
Activity (Plasma [6]): 0.18 µM
clearance [7]: 3.35 mL/min/kg
Activity (Rattus norvegicus [8]): Non-toxic
Activity (Rattus norvegicus [9]): Non-toxic
Activity (Salmonella typhimurium): Non-toxic
